Experimental data published in ChEMBL document CHEMBL1765072, “Inhibition of amyloidogenesis by nonsteroidal anti-inflammatory drugs and their hybrid nitrates” (J Med Chem, 2011).
Active and inactive are the calls of the source. The calls are words filed in the database; no cut-off is given here.

Columns and labels:
[1] = Cytotoxicity against mouse RAW264.7 cells assessed as cell viability at 100 uM after 24 hrs by MTT assay relative to control; format: cell-based; details: read-out: Activity
Method in brief: (§1)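 RAW 264.7 cells given 0.5 mg/ml MTT in medium for 4 h, washed with PBS; formazan dissolved in DMSO, shaken 30 min, absorbance read at 570 nm against a 630 nm reference. Viability expressed relative to DMSO control.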

RAW264.7 [2] = experiment: Antiinflammatory activity against mouse RAW264.7 cells assessed as LPS-induced nitrate production at 100 uM treated 30 mins before LPS challenge measured after 24 hrs by Griess reagent method relative to control
N2a [3] = experiment: Antiamyloidogenic activity in mouse N2A cells transfected with human APP Swedish mutant assessed as reduction of amyloid beta (1 to 42) level at 10 uM after 24 hrs by ELISA; format: functional, cell-based
Method in brief: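 N2a/APPsw cells (25 × 10⁴/well, plated 24 h prior) washed with PBS and treated with drug in DMEM with 0.2 % FBS for 24 h. Supernatant got NaN₃ (0.01 % final) and protease inhibitors, was centrifuged, and Aβ1–42 was measured by human sandwich ELISA. Values normalized to DMSO vehicle; mean and s.e.m., at least 4 experiments on separate passages.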

N2a [4] = experiment: Antiamyloidogenic activity in mouse N2A cells transfected with human APP Swedish mutant assessed as increase of amyloid beta (1 to 37) level at 10 uM after 24 hrs by ELISA; format: functional, cell-based; details: in the assay text read “immunoprecipitation MALDI-TOF” for “ELISA”
Method in brief: (§2)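 N2a cells stably expressing Swedish-mutant human APP, 1 × 10⁶ cells/well, drug-treated 24 h in DMEM with 0.2 % FBS without G418. Conditioned media got NaN₃, protease inhibitors and a ~1 ng/mL Aβ1–43 internal standard, then biotinylated 4G8/6E10 immunoprecipitation and linear-positive MALDI-TOF. Peak heights were normalized to Aβ1–43, then to DMSO control.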

N2a [5] = experiment: Antiamyloidogenic activity in mouse N2A cells transfected with human APP Swedish mutant assessed as increase of amyloid beta (1 to 38) level at 10 uM after 24 hrs by ELISA; format: functional, cell-based; details: in the assay text read “immunoprecipitation MALDI-TOF” for “ELISA”; method in brief: as §2
[6] = Cytotoxicity against mouse RAW264.7 cells assessed as cell viability at 10 uM after 24 hrs by MTT assay relative to control; format: cell-based; details: read-out: Activity; method in brief: as §1
N2a [7] = experiment: Antiamyloidogenic activity in mouse N2A cells transfected with human APP Swedish mutant assessed as amyloid beta (1 to 42) level at 1 uM after 24 hrs by ELISA relative to control
RAW264.7 [8] = experiment: Antiinflammatory activity against mouse RAW264.7 cells assessed as LPS-induced nitrate production at 10 uM treated 30 mins before LPS challenge measured after 24 hrs by Griess reagent method relative to control
N2a [9] = experiment: Antiamyloidogenic activity in mouse N2A cells transfected with human APP Swedish mutant assessed as increase of amyloid beta (1 to 42) level at 100 uM after 24 hrs by ELISA; format: functional, cell-based
N2a [10] = experiment: Antiamyloidogenic activity in mouse N2A cells transfected with human APP Swedish mutant assessed as increase of amyloid beta (1 to 42)/(1 to 40) ratio at 100 uM after 24 hrs by ELISA; format: functional, cell-based
N2a [11] = experiment: Antiamyloidogenic activity in mouse N2A cells transfected with human APP Swedish mutant assessed as increase of amyloid beta (1 to 40) level at 100 uM after 24 hrs by ELISA; format: functional, cell-based
N2a (Mus musculus) = experiment: Cytotoxicity against mouse N2a/APPsw cells assessed as cell viability at 1 uM after 24 hrs by MTT assay relative to control

SMILES	viability at 24 h, 10 µM [6] [%]	level, % of control at 1 µM (N2a [7]) [%]	level, % of control at 10 µM (RAW264.7 [8]) [%]	viability at 24 h, 1 µM (N2a (Mus musculus)) [%]	also measured
O=C(OCCO[N+](=O)[O-])C1(c2ccc(-c3ccc(C(F)(F)F)cc3)c(F)c2)CC1					viability at 24 h, 100 µM [1]: 128%; level, % of control at 100 µM (RAW264.7 [2]): 42.8%
CC1=C(CC(=O)O)c2cc(F)ccc2/C1=C\c1ccc([S+](C)[O-])cc1 (stereo not drawn)	104	100	85.7		inhibition (N2a [3]): Active; Activity (N2a [4]): Active; Activity (N2a [5]): Active
O=C(OCCBr)C1(c2ccc(-c3ccc(Cl)c(Cl)c3)c(F)c2)CC1					Activity (N2a [9]): Active; Activity (N2a [10]): Active; viability at 24 h, 100 µM [1]: 114%; Activity (N2a [11]): Active; level, % of control at 100 µM (RAW264.7 [2]): 27.8%
N#CC(F)c1ccc(-c2ccccc2)c(F)c1 (stereo not drawn)		65.6		93.1	
NC(=O)C(F)(F)c1ccc(-c2ccc(F)cc2)c(F)c1	98.8	109	84.1	95.9	
O=C(O)C(F)c1ccc(-c2ccccc2)c(F)c1 (stereo not drawn)	92.7	91.8	81.5	98.7	
O=C(O)C1(c2ccc(-c3ccc(Cl)c(Cl)c3)c(F)c2)CC1		125			viability at 24 h, 100 µM [1]: 19.1%
COc1ccc2c(c1)c(CC(=O)NCCc1cccnc1)c(C)n2C(=O)c1ccc(Cl)cc1	95.6	135	100		
O=C(O)C1(c2ccc(-c3ccc(F)cc3)c(F)c2)CC1	102	90.4	86.4	102	
CSc1ccc(/C=C2/C=C(CC(=O)NCc3ccccc3)c3cc(F)ccc32)cc1	100	94.5	58.4		
C[S+]([O-])c1ccc(/C=C2/C=C(CC(=O)O)c3cc(F)ccc32)cc1 (stereo not drawn)	104	95	91.6		
NC(=O)C(F)c1ccc(-c2ccccc2)c(F)c1 (stereo not drawn)		101		103	
CCC(C#N)(CC)c1ccc(-c2cccc3ccccc23)c(F)c1	107	105	91.3	91.6	
CCC(CC)(C(=O)O)c1ccc(-c2ccccc2)c(F)c1		124		95.5	
N#CC(F)c1ccc(-c2ccc(F)cc2)c(F)c1 (stereo not drawn)	84.5		65.3	69.4	
NC(=O)C(F)c1ccc(-c2ccc(F)cc2)c(F)c1 (stereo not drawn)	90.6		74.7	69.1	
COc1ccc2c(c1)c(CNCCO)c(C)n2C(=O)c1ccc(Cl)cc1	100	118	52.5		
CCNC(=O)CC1=C/C(=C/c2ccc(SC)cc2)c2ccc(F)cc21	104	95.7	80.4		
